Values belong to the molecule of their own block, whether it stands above or below them.
Key:
[1] = biological target: ATP-binding cassette sub-family C member 2 (Homo sapiens, UniProt Q92887); experiment: Inhibition of human MRP2 expressed in MDCK2 cells assessed as reduction of [3H]E217betaG substrate transport at 25 uM by liquid scintillation counting; assay type: ADME, cell-based; conditions: mdck-ii
Outline: (§1)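 Membrane vesicles made from MDCKII cells expressing BCRP or MRP2, and from parental cells (1 μg/μL protein). Run in Tris-sucrose buffer, pH 7.4, with 10 mM MgCl2, creatine phosphokinase and ATP, or AMP as control. Substrates: 0.035 μM [3H]E-sul for BCRP, 2 min; 0.033 μM [3H]E217βG for MRP2, 5 min; both at 37 °C. Stopped ice-cold, filtered, and counted by scintillation.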

[2] = biological target: T1, Broad substrate specificity ATP-binding cassette transporter ABCG2 (Homo sapiens, UniProt Q9UNQ0); experiment: Inhibition of human BCRP expressed in MDCK2 cells assessed as reduction of [3H]E-sul substrate transport at 50 uM by liquid scintillation counting; assay type: ADME, cell-based; conditions: mdck-ii; outline: as §1
T1 sequence (Q9UNQ0 whole entry): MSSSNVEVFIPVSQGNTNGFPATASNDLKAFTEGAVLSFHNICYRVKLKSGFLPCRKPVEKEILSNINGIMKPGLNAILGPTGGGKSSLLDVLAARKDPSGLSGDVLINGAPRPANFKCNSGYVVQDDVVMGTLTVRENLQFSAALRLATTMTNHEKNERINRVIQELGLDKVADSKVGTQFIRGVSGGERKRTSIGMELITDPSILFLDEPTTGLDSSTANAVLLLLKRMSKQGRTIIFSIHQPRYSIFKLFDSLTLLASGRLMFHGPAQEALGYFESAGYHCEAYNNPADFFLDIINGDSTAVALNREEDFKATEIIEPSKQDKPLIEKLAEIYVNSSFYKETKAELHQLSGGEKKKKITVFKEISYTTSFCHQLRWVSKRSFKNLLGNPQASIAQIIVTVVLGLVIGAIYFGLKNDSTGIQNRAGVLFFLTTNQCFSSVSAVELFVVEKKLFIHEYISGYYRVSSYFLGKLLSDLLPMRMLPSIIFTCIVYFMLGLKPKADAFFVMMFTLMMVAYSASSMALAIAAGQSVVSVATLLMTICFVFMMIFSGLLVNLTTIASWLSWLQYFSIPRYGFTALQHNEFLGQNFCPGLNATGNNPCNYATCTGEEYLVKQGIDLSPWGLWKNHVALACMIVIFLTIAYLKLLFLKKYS

[3] = biological target: T2, Organic anion transporter 3 (Homo sapiens, UniProt Q8TCC7); experiment: Inhibition of OAT3 (unknown origin) expressed in HEK293 cells assessed as reduction of [3H]E-sul substrate uptake at 100 uM by liquid scintillation counting; assay type: ADME, cell-based; conditions: hek293, 100 µM
T2 sequence (Q8TCC7 whole entry): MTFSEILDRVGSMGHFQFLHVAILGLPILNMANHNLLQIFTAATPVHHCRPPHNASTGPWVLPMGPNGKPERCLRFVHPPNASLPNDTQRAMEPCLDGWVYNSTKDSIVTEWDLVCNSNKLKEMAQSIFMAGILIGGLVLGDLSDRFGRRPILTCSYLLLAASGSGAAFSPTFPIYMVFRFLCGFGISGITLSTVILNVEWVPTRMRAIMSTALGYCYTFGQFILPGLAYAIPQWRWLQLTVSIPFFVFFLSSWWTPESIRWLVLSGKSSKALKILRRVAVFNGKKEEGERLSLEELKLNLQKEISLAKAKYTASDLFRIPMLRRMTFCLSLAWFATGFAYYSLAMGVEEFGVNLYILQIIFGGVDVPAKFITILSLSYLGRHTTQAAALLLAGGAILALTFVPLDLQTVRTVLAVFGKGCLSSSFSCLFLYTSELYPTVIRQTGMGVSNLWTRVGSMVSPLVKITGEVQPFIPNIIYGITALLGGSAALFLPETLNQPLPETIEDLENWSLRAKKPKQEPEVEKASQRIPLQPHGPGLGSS
Outline: (§2)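 HEK293 cells transiently transfected with OAT, OATP or OCT plasmid (FuGENE6; 24 h, then 24 h more with sodium butyrate), or stable OCTN1/OCTN2 lines; vector-transfected cells as control. Washed, preincubated 15–60 min at 37 °C in modified Krebs-Henseleit/25 mM HEPES buffer. Uptake of radiolabelled substrate, 100 µM inhibitor. Cells lysed in NaOH and counted by scintillation; counts normalised to medium radioactivity and Lowry protein; vector uptake subtracted.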

[4] = biological target: T3, Solute carrier family 22 member 11 (Homo sapiens, UniProt Q9NSA0); experiment: Inhibition of OAT4 (unknown origin) expressed in HEK293 cells assessed as reduction of [3H]E-sul substrate uptake at 500 uM by liquid scintillation counting; assay type: ADME, cell-based; conditions: hek293, 500 µM
T3 sequence (Q9NSA0 whole entry): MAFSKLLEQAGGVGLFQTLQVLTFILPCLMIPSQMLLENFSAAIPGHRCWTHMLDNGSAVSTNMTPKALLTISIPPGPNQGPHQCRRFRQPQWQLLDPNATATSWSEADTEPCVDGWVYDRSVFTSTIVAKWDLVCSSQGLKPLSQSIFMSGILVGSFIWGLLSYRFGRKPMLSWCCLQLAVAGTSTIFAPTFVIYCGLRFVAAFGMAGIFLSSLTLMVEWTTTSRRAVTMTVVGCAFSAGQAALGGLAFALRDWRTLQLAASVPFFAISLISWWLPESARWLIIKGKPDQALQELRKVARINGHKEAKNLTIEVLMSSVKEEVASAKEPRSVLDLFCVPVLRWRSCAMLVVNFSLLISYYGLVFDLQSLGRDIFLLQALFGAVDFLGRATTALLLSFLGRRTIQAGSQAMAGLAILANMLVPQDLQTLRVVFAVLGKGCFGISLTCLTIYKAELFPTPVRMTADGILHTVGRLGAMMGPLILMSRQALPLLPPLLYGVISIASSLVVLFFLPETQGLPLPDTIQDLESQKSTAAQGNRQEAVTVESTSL
Outline: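 HEK293 cells transfected with OAT4, incubated with 0.1 μM [3H]E-sul and probenecid 500 µM as the inhibitor. Uptake counted by scintillation, normalised to protein, with vector uptake subtracted.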

OCTN1 (SLC22A4) = biological target: T4, OCTN1 (SLC22A4) (Homo sapiens, UniProt Q9H015); experiment: Inhibition of OCTN1 (unknown origin) expressed in HEK293 cells assessed as reduction of [3H]ergothioneine substrate uptake at 1500 uM by liquid scintillation counting; assay type: cell-based; conditions: HEK293 cells expressing OCTN1, probe [3H]ergothioneine
T4 sequence (Q9H015 whole entry): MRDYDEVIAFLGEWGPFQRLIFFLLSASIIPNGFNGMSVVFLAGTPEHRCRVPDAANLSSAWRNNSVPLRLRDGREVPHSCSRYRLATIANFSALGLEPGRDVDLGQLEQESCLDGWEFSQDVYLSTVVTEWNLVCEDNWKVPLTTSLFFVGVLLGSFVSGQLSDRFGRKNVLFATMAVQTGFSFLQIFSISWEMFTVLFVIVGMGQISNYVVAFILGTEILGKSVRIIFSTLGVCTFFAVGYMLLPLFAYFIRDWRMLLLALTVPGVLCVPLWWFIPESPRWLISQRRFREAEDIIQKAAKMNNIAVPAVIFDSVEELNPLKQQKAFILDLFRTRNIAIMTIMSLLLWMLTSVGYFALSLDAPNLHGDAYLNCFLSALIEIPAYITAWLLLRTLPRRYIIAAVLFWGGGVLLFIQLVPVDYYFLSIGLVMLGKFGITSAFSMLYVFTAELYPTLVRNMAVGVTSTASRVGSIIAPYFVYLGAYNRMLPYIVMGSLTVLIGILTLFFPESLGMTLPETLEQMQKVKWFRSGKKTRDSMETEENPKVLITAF
Outline: (§3)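 HEK293 cells stably expressing OCTN1 or OCTN2, cultured two days before the assay. Quinidine 1500 µM tested against [3H]ergothioneine (1 μM, OCTN1) or [3H]carnitine (0.1 μM, OCTN2). Vector-cell uptake subtracted.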

OCTN2 = biological target: T5, OCTN2 (Homo sapiens, UniProt O76082); experiment: Inhibition of OCTN2 (unknown origin) expressed in HEK293 cells assessed as reduction of [3H]carnitine substrate uptake at 1500 uM by liquid scintillation counting; assay type: cell-based; conditions: HEK293 cells expressing OCTN2, probe [3H]carnitine; outline: as §3
T5 sequence (O76082 whole entry): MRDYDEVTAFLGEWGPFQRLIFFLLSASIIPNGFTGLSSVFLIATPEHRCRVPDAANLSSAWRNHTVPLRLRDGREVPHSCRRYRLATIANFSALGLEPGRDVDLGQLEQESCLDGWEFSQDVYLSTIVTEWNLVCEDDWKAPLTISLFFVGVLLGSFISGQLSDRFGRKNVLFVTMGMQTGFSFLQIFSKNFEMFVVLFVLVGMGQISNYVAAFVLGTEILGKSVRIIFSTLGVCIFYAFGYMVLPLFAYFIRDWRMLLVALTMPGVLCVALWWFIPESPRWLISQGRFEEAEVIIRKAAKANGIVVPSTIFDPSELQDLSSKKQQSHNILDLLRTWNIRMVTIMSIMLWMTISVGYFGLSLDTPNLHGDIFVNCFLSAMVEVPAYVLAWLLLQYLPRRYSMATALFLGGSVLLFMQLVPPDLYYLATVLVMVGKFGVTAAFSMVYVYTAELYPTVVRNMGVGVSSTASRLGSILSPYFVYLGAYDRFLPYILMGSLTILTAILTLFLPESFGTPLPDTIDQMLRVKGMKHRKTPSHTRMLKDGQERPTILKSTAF

[5] = biological target: T6, Solute carrier organic anion transporter family member 1B1 (Homo sapiens, UniProt Q9Y6L6); experiment: Inhibition of OATP1B1 (unknown origin) expressed in HEK293 cells assessed as reduction of [3H]E217betaG substrate uptake at 100 uM by liquid scintillation counting; assay type: ADME, cell-based; conditions: hek293, 100 µM; outline: as §2
T6 sequence (Q9Y6L6 whole entry): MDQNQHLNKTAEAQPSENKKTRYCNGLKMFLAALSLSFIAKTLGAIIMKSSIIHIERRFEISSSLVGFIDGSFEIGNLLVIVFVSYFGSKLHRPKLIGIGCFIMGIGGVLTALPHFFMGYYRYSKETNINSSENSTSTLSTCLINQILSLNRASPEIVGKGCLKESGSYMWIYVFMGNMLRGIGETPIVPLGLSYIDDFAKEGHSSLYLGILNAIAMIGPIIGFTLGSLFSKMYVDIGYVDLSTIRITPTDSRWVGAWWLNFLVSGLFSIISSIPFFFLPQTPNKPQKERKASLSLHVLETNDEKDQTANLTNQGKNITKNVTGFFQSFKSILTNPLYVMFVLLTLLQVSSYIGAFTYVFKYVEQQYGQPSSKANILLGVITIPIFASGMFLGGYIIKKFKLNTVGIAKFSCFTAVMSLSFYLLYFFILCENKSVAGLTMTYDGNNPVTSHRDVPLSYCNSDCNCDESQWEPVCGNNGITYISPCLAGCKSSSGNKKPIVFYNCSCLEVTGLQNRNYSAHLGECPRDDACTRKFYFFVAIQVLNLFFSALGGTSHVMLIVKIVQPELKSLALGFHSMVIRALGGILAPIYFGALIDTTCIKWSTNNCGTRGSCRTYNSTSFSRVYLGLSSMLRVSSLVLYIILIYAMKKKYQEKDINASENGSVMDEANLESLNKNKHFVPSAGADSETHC

[6] = biological target: T7, Solute carrier organic anion transporter family member 1B3 (Homo sapiens, UniProt Q9NPD5); experiment: Inhibition of OATP1B3 (unknown origin) expressed in HEK293 cells assessed as reduction of [3H]CCK8 substrate uptake at 100 uM by liquid scintillation counting; assay type: ADME, cell-based; conditions: hek293, 100 µM; outline: as §2
T7 sequence (Q9NPD5 whole entry): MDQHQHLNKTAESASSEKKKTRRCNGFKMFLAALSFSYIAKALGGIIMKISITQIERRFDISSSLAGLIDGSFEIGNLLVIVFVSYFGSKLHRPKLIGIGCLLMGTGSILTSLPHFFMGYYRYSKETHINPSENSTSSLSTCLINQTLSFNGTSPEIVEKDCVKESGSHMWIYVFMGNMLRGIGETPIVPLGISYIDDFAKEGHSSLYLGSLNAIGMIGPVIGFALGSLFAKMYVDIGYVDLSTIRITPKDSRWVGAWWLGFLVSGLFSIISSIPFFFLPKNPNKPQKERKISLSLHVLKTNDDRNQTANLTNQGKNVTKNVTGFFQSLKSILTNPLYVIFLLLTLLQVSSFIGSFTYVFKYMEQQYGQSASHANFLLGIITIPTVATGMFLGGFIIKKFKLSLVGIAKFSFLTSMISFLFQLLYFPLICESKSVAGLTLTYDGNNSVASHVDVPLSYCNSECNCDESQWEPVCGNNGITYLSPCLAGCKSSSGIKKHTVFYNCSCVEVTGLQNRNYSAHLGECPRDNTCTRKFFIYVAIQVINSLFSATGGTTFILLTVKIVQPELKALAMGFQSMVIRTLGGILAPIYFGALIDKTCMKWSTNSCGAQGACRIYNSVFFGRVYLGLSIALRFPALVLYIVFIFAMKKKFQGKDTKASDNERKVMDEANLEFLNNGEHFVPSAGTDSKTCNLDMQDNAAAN

ATP-binding cassette sub-family C member 2, sequence (Q92887 whole entry): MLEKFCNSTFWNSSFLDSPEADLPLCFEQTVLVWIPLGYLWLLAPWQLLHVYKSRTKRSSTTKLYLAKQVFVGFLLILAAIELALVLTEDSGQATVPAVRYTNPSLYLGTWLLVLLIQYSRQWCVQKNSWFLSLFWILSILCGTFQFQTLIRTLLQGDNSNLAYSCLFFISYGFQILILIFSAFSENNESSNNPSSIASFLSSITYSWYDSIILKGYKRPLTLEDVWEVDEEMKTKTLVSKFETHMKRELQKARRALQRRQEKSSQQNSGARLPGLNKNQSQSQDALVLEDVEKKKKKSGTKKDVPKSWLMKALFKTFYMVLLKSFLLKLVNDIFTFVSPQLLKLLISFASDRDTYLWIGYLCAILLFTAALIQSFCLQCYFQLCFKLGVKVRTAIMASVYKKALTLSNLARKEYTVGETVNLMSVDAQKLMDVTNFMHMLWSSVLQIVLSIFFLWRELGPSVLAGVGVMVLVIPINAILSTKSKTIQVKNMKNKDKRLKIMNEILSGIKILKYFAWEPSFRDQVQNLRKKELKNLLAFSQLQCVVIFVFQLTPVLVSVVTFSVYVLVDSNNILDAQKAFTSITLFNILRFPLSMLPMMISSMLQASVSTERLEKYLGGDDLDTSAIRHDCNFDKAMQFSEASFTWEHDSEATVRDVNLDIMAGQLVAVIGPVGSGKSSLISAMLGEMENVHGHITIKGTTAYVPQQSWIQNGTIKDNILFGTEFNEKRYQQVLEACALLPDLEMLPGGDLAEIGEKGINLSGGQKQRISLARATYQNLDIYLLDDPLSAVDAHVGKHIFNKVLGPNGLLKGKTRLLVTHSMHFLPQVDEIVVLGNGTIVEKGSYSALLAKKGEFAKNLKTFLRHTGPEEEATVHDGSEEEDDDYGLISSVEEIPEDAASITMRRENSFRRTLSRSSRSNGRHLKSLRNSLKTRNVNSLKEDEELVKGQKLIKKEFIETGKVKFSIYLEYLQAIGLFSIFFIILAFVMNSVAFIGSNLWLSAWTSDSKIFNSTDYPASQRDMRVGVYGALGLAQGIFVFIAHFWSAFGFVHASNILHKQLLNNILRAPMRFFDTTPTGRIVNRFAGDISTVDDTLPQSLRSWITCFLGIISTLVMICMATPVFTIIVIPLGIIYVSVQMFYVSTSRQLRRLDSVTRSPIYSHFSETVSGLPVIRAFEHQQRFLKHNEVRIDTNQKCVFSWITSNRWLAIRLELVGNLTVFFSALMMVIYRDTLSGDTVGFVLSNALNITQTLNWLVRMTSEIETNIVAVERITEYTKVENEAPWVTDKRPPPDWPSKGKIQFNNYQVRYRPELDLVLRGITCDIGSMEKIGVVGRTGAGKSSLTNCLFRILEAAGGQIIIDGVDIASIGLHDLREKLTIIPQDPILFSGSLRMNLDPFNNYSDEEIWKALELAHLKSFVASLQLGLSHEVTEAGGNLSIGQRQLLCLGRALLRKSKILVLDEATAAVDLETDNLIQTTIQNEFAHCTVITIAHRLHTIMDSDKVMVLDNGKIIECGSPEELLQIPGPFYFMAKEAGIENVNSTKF

Structure (SMILES): CN(C)C(=O)CCSC(SCCC(=O)O)c1cccc(/C=C/c2ccc3ccc(Cl)cc3n2)c1 (stereo not drawn) [MK-571]
inhibition (INH) [1]: Active

Structure (SMILES): COc1cc2nc(N3CCN(C(=O)c4ccco4)CC3)nc(N)c2cc1OC [PRAZOSIN]
inhibition (INH) [2]: Active

The remaining lines, values ahead:

inhibition (INH) [3]: 88.5% | inhibition (INH) [4]: 81.4%
Structure (SMILES): CCCN(CCC)S(=O)(=O)c1ccc(C(=O)O)cc1 [PROBENECID]

inhibition at 1500 µM (OCTN1 (SLC22A4)): 83.9% | inhibition at 1500 µM (OCTN2): 89.9%
Structure (SMILES): C=C[C@H]1C[N@@]2CC[C@H]1C[C@@H]2[C@@H](O)c1ccnc2ccc(OC)cc12 [QUINIDINE]

inhibition (INH) [5]: 98.4% | inhibition (INH) [6]: 97.4%
Structure (SMILES): CO[C@H]1/C=C/O[C@@]2(C)Oc3c(C)c(O)c4c(O)c(c(/C=N/N5CCN(C)CC5)c(O)c4c3C2=O)NC(=O)/C(C)=C\C=C\[C@H](C)[C@H](O)[C@@H](C)[C@@H](O)[C@@H](C)[C@H](OC(C)=O)[C@@H]1C [RIFAMPIN]

From ChEMBL document CHEMBL3525903 (Drug Metab Dispos, 2013)
